Results: ChEMBL document CHEMBL1795285, “Facile fabrication of promising protein tyrosine phosphatase (PTP) inhibitor entities based on 'clicked' serine/threonine-monosaccharide hybrids” (Bioorg Med Chem, 2011)
Calls of active or inactive are those of the source. The calls are words filed in the database; no cut-off is given here.

Columns and labels:
[1] = molecular target: Receptor-type tyrosine-protein phosphatase F (Homo sapiens, UniProt P10586); test: Inhibition of human LAR
[2] = molecular target: T1, Tyrosine-protein phosphatase non-receptor type 2 (Homo sapiens, UniProt P17706); test: Inhibition of TCPTP
T1 sequence (P17706 whole entry): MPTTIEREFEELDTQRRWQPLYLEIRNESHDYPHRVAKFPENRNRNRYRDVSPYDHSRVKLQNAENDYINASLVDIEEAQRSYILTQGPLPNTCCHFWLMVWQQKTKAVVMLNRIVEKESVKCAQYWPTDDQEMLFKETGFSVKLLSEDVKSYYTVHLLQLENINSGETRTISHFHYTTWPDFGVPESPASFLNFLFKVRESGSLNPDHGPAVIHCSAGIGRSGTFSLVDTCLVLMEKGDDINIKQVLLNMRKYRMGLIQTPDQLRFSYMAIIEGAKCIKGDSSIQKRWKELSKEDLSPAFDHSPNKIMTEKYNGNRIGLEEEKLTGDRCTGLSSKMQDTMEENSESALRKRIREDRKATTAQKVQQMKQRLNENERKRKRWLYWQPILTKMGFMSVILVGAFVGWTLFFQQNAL

[3] = molecular target: T2, M-phase inducer phosphatase 2 (Homo sapiens, UniProt P30305); test: Inhibition of human Cdc25B
T2 sequence (P30305 whole entry): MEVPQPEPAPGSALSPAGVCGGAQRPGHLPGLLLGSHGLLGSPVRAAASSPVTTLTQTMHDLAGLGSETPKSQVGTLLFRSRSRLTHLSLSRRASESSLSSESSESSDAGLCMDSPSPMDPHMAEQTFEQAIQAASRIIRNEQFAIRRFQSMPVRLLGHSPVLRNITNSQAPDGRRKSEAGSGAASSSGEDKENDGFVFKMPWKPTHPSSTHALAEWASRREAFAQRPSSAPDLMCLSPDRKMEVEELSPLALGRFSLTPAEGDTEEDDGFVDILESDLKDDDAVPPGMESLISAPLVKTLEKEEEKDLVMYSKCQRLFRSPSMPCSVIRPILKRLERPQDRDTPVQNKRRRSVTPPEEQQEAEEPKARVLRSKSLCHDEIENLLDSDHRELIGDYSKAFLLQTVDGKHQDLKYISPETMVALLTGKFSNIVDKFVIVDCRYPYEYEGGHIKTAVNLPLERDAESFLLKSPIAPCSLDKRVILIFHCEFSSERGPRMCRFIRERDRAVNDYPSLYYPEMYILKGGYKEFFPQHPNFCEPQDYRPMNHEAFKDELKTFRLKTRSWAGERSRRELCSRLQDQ

[4] = molecular target: T3, Tyrosine-protein phosphatase non-receptor type 11 (Homo sapiens, UniProt Q06124); test: Inhibition of SHP2
T3 sequence (Q06124 whole entry): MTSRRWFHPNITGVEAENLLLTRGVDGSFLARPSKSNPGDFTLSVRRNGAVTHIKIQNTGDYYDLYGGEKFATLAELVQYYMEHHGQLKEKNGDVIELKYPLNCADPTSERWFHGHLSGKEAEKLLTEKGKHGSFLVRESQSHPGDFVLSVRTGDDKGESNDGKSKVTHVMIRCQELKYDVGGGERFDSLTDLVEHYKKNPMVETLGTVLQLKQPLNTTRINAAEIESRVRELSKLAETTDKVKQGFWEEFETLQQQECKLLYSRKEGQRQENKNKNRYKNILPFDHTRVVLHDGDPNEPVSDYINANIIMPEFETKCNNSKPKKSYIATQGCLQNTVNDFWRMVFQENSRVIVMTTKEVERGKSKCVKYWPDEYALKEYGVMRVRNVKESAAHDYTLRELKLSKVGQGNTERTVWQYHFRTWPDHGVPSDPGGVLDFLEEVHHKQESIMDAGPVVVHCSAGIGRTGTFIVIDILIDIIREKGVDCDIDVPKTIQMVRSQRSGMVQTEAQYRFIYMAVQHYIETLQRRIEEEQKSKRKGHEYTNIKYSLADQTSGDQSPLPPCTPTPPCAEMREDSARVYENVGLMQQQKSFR

[5] = molecular target: T4, M-phase inducer phosphatase 1 (Homo sapiens, UniProt P30304); test: Inhibition of human CDC25A
T4 sequence (P30304 whole entry): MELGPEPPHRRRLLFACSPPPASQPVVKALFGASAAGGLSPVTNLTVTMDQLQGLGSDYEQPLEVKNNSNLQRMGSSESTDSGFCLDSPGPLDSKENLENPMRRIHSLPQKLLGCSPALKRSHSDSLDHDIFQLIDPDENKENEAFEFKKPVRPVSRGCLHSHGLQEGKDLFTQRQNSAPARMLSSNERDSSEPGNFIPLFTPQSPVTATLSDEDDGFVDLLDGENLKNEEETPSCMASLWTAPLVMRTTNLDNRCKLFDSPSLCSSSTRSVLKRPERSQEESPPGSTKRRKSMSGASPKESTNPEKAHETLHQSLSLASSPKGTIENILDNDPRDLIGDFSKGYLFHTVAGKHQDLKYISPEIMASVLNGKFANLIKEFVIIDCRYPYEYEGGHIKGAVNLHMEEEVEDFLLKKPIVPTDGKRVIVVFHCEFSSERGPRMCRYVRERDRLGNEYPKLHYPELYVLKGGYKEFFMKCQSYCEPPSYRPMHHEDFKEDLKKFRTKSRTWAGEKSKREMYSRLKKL

HCT-116 = test: Cytotoxicity against human HCT116 cells after 72 hrs by MTT assay; format: functional, cell-based; conditions: HCT-116, 72 h
Outline: (§1)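 Cells seeded at 2000/well and held 24 h at 37 °C, 5% CO2 before treatment. After a 3 h MTT incubation, medium was replaced by DMSO. Absorbance read at 550 nm against a 690 nm reference, with OD taken as proportional to viable cell number.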

[6] = molecular target: Tyrosine-protein phosphatase non-receptor type 6 (Homo sapiens, UniProt P29350); test: Inhibition of SHP1
[7] = molecular target: T5, Tyrosine-protein phosphatase non-receptor type 1 (Homo sapiens, UniProt P18031); test: Inhibition of human recombinant […] catalytic domain using pNPP substrate
T5 sequence (P18031 whole entry): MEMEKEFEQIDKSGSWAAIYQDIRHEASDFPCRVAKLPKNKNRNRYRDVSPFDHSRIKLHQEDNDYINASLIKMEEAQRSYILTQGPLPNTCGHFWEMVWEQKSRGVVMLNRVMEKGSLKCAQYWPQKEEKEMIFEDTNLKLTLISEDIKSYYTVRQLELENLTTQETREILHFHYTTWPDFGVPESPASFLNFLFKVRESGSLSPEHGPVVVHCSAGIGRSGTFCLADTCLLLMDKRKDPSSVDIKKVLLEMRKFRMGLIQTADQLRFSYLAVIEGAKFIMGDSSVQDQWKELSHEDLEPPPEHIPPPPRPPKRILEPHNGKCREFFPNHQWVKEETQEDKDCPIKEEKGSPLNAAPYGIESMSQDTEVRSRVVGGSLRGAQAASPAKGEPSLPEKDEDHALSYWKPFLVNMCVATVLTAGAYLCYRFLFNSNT
Outline: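 Recombinant human PTP1B catalytic domain (30 nM) with 2 mM pNPP in 50 mM MOPS, pH 6.5, at 30 °C. Inhibitor diluted around the estimated IC50. Initial rate taken from the early linear part of the 405 nm trace over 2 min. IC50 from nonlinear fit of % inhibition vs [I] with a Hill-coefficient equation. Means of three experiments.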

A549 = test: Cytotoxicity against human A549 cells after 72 hrs by MTT assay; format: functional, cell-based; conditions: A549, 72 h; outline: as §1
HeLa = test: Cytotoxicity against human HeLa cells after 72 hrs by MTT assay; format: functional, cell-based; outline: as §1
[8] = molecular target: T5, Tyrosine-protein phosphatase non-receptor type 1; test: Competitive inhibition of human recombinant […] catalytic domain using pNPP substrate at 30 degC and pH 6.5 by Eadie-Hofstee plot
Outline: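 For the inhibition-mode study, 30 nM PTP1B was run in 50 mM MOPS, pH 6.5, at 30 °C. pNPP was varied in twofold dilutions up to 80 mM, at several inhibitor concentrations. pNP release was read at 405 nm.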

[9] = molecular target: T6, M-phase inducer phosphatase 2 (Homo sapiens) (UniProt P30305); test: Mixed type inhibition of human Cdc25B using pNPP substrate at 30 degC and pH 6.5 by Eadie-Hofstee plot
T6 sequence (whole entry): T2 sequence (P30305 whole entry)

Sequence of Receptor-type tyrosine-protein phosphatase F (P10586 whole entry): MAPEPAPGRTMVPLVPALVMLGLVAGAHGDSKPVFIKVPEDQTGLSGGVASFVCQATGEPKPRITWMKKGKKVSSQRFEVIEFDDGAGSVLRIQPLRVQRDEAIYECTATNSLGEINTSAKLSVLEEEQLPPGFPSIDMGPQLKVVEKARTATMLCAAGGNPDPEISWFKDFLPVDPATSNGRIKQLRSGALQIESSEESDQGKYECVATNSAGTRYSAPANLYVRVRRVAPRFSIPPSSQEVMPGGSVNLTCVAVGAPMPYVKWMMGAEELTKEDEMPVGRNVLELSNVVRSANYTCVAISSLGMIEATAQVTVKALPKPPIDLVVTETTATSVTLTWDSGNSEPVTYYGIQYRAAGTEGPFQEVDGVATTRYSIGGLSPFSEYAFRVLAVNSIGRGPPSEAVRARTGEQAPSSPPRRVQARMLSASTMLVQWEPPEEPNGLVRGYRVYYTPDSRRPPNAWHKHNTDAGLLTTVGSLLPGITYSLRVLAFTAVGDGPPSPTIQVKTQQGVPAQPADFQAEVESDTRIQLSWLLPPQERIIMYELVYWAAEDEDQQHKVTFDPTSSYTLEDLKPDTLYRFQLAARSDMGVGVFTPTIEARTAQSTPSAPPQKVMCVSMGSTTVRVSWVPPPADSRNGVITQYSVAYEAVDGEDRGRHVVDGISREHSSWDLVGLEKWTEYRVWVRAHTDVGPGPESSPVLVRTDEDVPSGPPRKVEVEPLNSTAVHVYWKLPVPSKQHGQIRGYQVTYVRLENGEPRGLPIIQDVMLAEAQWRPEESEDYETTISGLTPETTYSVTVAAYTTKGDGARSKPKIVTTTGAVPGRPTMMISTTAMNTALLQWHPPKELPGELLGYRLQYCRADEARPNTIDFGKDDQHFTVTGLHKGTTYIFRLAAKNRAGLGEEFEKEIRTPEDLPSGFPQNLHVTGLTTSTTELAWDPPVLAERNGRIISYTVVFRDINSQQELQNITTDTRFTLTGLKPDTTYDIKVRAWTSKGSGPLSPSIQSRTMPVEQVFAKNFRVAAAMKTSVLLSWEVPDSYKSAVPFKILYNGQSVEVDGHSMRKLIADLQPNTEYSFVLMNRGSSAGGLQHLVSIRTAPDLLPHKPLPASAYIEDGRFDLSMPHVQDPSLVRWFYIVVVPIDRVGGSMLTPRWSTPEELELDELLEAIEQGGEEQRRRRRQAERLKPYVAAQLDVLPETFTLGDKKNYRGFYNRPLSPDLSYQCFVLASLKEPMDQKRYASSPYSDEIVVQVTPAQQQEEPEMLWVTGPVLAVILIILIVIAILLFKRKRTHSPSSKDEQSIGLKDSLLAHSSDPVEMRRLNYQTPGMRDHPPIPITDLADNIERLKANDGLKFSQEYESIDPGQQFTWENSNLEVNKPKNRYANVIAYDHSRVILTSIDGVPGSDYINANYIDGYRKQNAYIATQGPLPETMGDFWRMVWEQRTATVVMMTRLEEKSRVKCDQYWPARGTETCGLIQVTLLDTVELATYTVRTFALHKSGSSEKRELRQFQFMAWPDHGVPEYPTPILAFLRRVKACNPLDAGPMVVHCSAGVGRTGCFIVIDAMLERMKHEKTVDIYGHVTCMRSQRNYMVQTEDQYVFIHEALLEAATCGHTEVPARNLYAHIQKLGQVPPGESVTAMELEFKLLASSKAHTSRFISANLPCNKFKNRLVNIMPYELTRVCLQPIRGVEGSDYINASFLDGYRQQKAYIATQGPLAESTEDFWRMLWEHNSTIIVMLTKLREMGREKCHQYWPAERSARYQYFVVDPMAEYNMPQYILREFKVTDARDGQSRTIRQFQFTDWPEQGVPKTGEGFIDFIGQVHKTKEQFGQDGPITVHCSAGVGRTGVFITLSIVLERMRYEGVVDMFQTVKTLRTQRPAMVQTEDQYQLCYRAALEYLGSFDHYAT
Sequence of Tyrosine-protein phosphatase non-receptor type 6 (P29350 whole entry, the tested form may be a part): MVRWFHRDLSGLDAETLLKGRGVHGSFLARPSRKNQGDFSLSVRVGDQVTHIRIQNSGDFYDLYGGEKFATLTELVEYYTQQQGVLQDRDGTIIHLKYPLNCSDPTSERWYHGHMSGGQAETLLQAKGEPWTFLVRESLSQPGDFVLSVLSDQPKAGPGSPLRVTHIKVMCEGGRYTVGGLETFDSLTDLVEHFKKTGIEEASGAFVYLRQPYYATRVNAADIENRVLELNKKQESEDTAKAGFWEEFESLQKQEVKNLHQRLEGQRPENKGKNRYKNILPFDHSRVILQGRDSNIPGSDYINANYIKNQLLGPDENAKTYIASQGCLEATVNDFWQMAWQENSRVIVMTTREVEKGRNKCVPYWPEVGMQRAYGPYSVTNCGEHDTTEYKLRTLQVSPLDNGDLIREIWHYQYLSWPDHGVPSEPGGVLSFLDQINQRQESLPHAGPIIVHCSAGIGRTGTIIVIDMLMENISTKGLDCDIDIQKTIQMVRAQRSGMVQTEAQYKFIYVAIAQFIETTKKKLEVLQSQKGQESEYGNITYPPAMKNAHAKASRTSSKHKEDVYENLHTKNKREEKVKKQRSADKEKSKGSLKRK

IC50 [1] [µM]	IC50 [2] [µM]	IC50 [3] [µM]	IC50 [4] [µM]	IC50 [5] [µM]	IC50 [6] [µM]	IC50 [7] [µM]	Ki [8] [µM]	inhibition [9]	SMILES	IC50 (HCT-116) [µM]	IC50 (A549) [µM]	IC50 (HeLa) [µM]
> 120	> 120	31.1	> 120	> 120	> 120	15.3			CO[C@H]1O[C@H](Cn2cc(CO[C@@H](C)[C@H](NC(=O)OC(C)(C)C)C(=O)O)nn2)[C@H](OCc2ccccc2)[C@H](OCc2ccccc2)[C@H]1OCc1ccccc1	36.6	108	56.4
> 120	12.5	6.2	47.6	24.3	40.4	5.9	3.9	Active	CC(C)(C)OC(=O)N[C@@H](COCc1cn([C@@H]2O[C@H](COCc3ccccc3)[C@@H](OCc3ccccc3)[C@H](OCc3ccccc3)[C@H]2OCc2ccccc2)nn1)C(=O)O	12.8	35.2	25.3
> 120	38.6	11.6	> 120	53	> 120	7.1			C[C@H](OCc1cn([C@@H]2O[C@H](COCc3ccccc3)[C@@H](OCc3ccccc3)[C@H](OCc3ccccc3)[C@H]2OCc2ccccc2)nn1)[C@H](NC(=O)OC(C)(C)C)C(=O)O	12	25.3	31.5
> 120	> 120	67.5	> 120	> 120	> 120	67.8			CO[C@H]1O[C@H](Cn2cc(COC[C@H](NC(=O)OC(C)(C)C)C(=O)O)nn2)[C@@H](OCc2ccccc2)[C@H](OCc2ccccc2)[C@H]1OCc1ccccc1	46.3	120	75.4
> 120	54.9	20.6	> 120	> 120	> 120	20.9			CO[C@H]1O[C@H](Cn2cc(COC[C@H](NC(=O)OC(C)(C)C)C(=O)O)nn2)[C@H](OCc2ccccc2)[C@H](OCc2ccccc2)[C@H]1OCc1ccccc1	> 120	> 120	> 120
> 120	89.2	8.2	> 120	26.8	> 120	18.5			CO[C@H]1O[C@H](Cn2cc(COC[C@H](NC(=O)OC(C)(C)C)C(=O)O)nn2)[C@@H](OCc2ccccc2)[C@H](OCc2ccccc2)[C@@H]1OCc1ccccc1	32.3	97.3	54.2
> 120	80.7	27.1	> 120	119	> 120	22.3			CO[C@H]1O[C@H](Cn2cc(CO[C@@H](C)[C@H](NC(=O)OC(C)(C)C)C(=O)O)nn2)[C@@H](OCc2ccccc2)[C@H](OCc2ccccc2)[C@H]1OCc1ccccc1	33.5	62.8	69.5
> 120	105	12.2	> 120	51.6	> 120	26			CO[C@H]1O[C@H](Cn2cc(CO[C@@H](C)[C@H](NC(=O)OC(C)(C)C)C(=O)O)nn2)[C@@H](OCc2ccccc2)[C@H](OCc2ccccc2)[C@@H]1OCc1ccccc1	32.2	57.2	53.7
> 120		> 120	> 120		> 120	> 120			CC(C)(C)OC(=O)N[C@@H](COCc1cn([C@@H]2O[C@H](CO)[C@@H](O)[C@H](O)[C@H]2O)nn1)C(=O)O			
